pIC50: −log10 of the molar value.
Each compound was assayed on A2780 (assay: Antiproliferative activity against human A2780 cells).
Assay type: functional, cell-based
In short: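 Growth inhibition of the drug-sensitive human ovarian cancer line A2780, measured at Virginia Polytechnic Institute and State University. IC50 is the concentration that inhibited 50% of cell growth. Actinomycin D was the positive control.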

Row | Compound | pIC50
1 | C[C@H]1O[C@@H](O[C@H]2CC[C@@]3(C=O)[C@@H](CC[C@@H]4[C@@H]3CC[C@]3(C)[C@@H](C5=CC(=O)OC5)CC[C@]43O)C2)C[C@H](O)[C@H]1O | 6.82
2 | CO[C@H]1[C@@H](O)[C@H](O[C@H]2CC[C@@]3(C)[C@@H](CC[C@@H]4[C@@H]3CC[C@]3(C)[C@@H](C5=CC(=O)OC5)CC[C@]43O)C2)O[C@@H](C)[C@@H]1O[C@@H]1O[C@H](CO)[C@@H](O)[C@H](O)[C@H]1O | 6.82
3 | C[C@H]1[C@@H](O[C@H]2CC[C@@]3(C)[C@@H](CC[C@@H]4[C@@H]3CC[C@]3(C)[C@@H](C5=CC(=O)OC5)CC[C@]43O)C2)O[C@@H](C)[C@@H](O)[C@H]1O | 6.82
4 | CO[C@H]1C[C@H](O[C@H]2CC[C@@]3(C=O)[C@@H](CC[C@@H]4[C@@H]3CC[C@]3(C)[C@H](C5=CC(=O)OC5)CC[C@]43O)C2)O[C@H](C)[C@@H]1O | 5.43
5 | CO[C@@H]1[C@@H](O)[C@H](O[C@H]2CC[C@@]3(C=O)[C@@H](CC[C@@H]4[C@@H]3CC[C@]3(C)[C@@H](C5=CC(=O)OC5)CC[C@]43O)C2)O[C@H](C)[C@@H]1O[C@@H]1O[C@H](CO)[C@@H](O)[C@H](O)[C@H]1O [BOIVINIDE A] | 6.77
6 | CO[C@H]1C[C@H](O[C@H]2CC[C@@]3(C=O)[C@@H](CC[C@@H]4[C@@H]3CC[C@]3(C)[C@@H](C5=CC(=O)OC5)CC[C@]43O)C2)O[C@H](C)[C@@H]1O[C@@H]1O[C@H](CO)[C@@H](O)[C@H](O)[C@H]1O [BOIVINIDE B] | 6.18
7 | CO[C@H]1C[C@H](O[C@H]2CC[C@@]3(C=O)[C@@H](CC[C@@H]4[C@@H]3CC[C@]3(C)[C@H](C5=CC(=O)OC5)CC[C@]43O)C2)O[C@H](C)[C@@H]1O[C@@H]1O[C@H](CO)[C@@H](O)[C@H](O)[C@H]1O [BOIVINIDE C] | 5.54
8 | C[C@H]1O[C@@H](O[C@H]2CC[C@@]3(C=O)[C@@H](CC[C@@H]4[C@@H]3CC[C@]3(C)[C@@H](C5=CC(=O)OC5)CC[C@]43O)C2)C[C@H](O)[C@H]1O[C@@H]1O[C@H](CO)[C@@H](O)[C@H](O)[C@H]1O [BOIVINIDE D] | 6.54
9 | CO[C@H]1[C@@H](O[C@@H]2O[C@H](CO)[C@@H](O)[C@H](O)[C@H]2O)[C@@H](C)O[C@@H](O[C@H]2CC[C@@]3(C=O)[C@@H](CC[C@@H]4[C@@H]3CC[C@]3(C)[C@@H](C5=CC(=O)OC5)CC[C@]43O)C2)[C@@H]1OC(C)=O [BOIVINIDE F] | 6.27

— ChEMBL document CHEMBL1141348, “Cytotoxic cardenolide glycosides of Roupellina (Strophanthus) boivinii from the Madagascar rainforest” (J Nat Prod, 2007)
